ChEMBL document CHEMBL3593164, “Rational Design and Synthesis of Thioridazine Analogues as Enhancers of the Antituberculosis Therapy” (J Med Chem, 2015)

Assays:
[1] = tested on: Mycobacterium tuberculosis; experiment: Inhibition of multidrug resistance efflux pump in Mycobacterium tuberculosis H37Rv assessed as reduction in amikacin MIC at 256 ug/ml after 7 days by two-dimensional broth microdilution checkerboard assay
Method in brief: (§1)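 M. tuberculosis H37Rv two-dimensional broth microdilution checkerboard. MICs of INH, RIF, AMK, OFX or EtBr were determined without and with graded sub-inhibitory compound concentrations, starting at ½ MIC. Where MIC was undeterminable, the highest concentration still permitting growth was taken as ½ MIC. FIC = MIC of antibacterial in combination / MIC alone. FIC ≤0.25 was scored as synergism and ≥2 as antagonism.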

[2] = tested on: Mycobacterium tuberculosis; experiment: Inhibition of multidrug resistance efflux pump in Mycobacterium tuberculosis H37Rv assessed as amikacin MIC at 8 ug/ml after 7 days by two-dimensional broth microdilution checkerboard assay; conditions: 168 h
[3] = tested on: Mycobacterium tuberculosis; experiment: Inhibition of multidrug resistance efflux pump in Mycobacterium tuberculosis H37Rv assessed as ethidium bromide MIC at 8 ug/ml after 7 days by two-dimensional broth microdilution checkerboard assay; conditions: 168 h
[4] = tested on: Mycobacterium tuberculosis; experiment: Inhibition of multidrug resistance efflux pump in Mycobacterium tuberculosis H37Rv assessed as amikacin MIC at 128 ug/ml after 7 days by two-dimensional broth microdilution checkerboard assay; conditions: 168 h
[5] = tested on: Mycobacterium tuberculosis; experiment: Inhibition of multidrug resistance efflux pump in Mycobacterium tuberculosis H37Rv assessed as rifampin MIC at 32 ug/ml after 7 days by two-dimensional broth microdilution checkerboard assay; conditions: 168 h
[6] = tested on: Mycobacterium tuberculosis; experiment: Inhibition of multidrug resistance efflux pump in Mycobacterium tuberculosis H37Rv assessed as reduction in ethidium bromide MIC at 256 ug/ml after 7 days by two-dimensional broth microdilution checkerboard assay; method in brief: as §1
[7] = tested on: Mycobacterium tuberculosis; experiment: Inhibition of multidrug resistance efflux pump in Mycobacterium tuberculosis H37Rv assessed as amikacin MIC at 64 ug/ml after 7 days by two-dimensional broth microdilution checkerboard assay; conditions: 168 h
[8] = tested on: Mycobacterium tuberculosis; experiment: Inhibition of multidrug resistance efflux pump in Mycobacterium tuberculosis H37Rv assessed as ofloxacin MIC at 16 ug/ml after 7 days by two-dimensional broth microdilution checkerboard assay; conditions: 168 h
[9] = tested on: Mycobacterium tuberculosis; experiment: Inhibition of multidrug resistance efflux pump in Mycobacterium tuberculosis H37Rv assessed as rifampin MIC at 64 ug/ml after 7 days by two-dimensional broth microdilution checkerboard assay; conditions: 168 h
[10] = tested on: Mycobacterium tuberculosis; experiment: Inhibition of multidrug resistance efflux pump in Mycobacterium tuberculosis H37Rv assessed as reduction in isoniazid MIC at 256 ug/ml after 7 days by two-dimensional broth microdilution checkerboard assay; method in brief: as §1
[11] = tested on: Mycobacterium tuberculosis; experiment: Inhibition of multidrug resistance efflux pump in Mycobacterium tuberculosis H37Rv assessed as amikacin MIC at 4 ug/ml after 7 days by two-dimensional broth microdilution checkerboard assay; conditions: 168 h
[12] = tested on: Mycobacterium tuberculosis; experiment: Inhibition of multidrug resistance efflux pump in Mycobacterium tuberculosis H37Rv assessed as reduction in ofloxacin MIC at 256 ug/ml after 7 days by two-dimensional broth microdilution checkerboard assay; method in brief: as §1
[13] = tested on: Mycobacterium tuberculosis; experiment: Inhibition of multidrug resistance efflux pump in Mycobacterium tuberculosis H37Rv assessed as isoniazid MIC at 0.12 ug/ml after 7 days by two-dimensional broth microdilution checkerboard assay; conditions: 168 h
Method in brief: (§2)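 M. tuberculosis H37Rv ATCC27294. MICs of INH, RIF, AMK, OFX and EtBr were determined alone and with sub-inhibitory concentrations of test compound by two-dimensional broth microdilution checkerboard. Where a compound's MIC was not determinable, the highest concentration still allowing growth was taken as ½ MIC. FIC = MIC in combination / MIC alone. FIC ≤0.25 was scored as synergism and ≥2 as antagonism.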

[14] = tested on: Mycobacterium tuberculosis; experiment: Inhibition of multidrug resistance efflux pump in Mycobacterium tuberculosis H37Rv assessed as ofloxacin MIC at 3.75 ug/ml after 7 days by two-dimensional broth microdilution checkerboard assay; conditions: 168 h; method in brief: as §2
[15] = tested on: Mycobacterium tuberculosis; experiment: Inhibition of multidrug resistance efflux pump in Mycobacterium tuberculosis H37Rv assessed as amikacin MIC at 1.88 ug/ml after 7 days by two-dimensional broth microdilution checkerboard assay; conditions: 168 h; method in brief: as §2
[16] = tested on: Mycobacterium tuberculosis; experiment: Inhibition of multidrug resistance efflux pump in Mycobacterium tuberculosis H37Rv assessed as isoniazid MIC at 1.88 ug/ml after 7 days by two-dimensional broth microdilution checkerboard assay; conditions: 168 h; method in brief: as §2
[17] = tested on: Mycobacterium tuberculosis; experiment: Inhibition of multidrug resistance efflux pump in Mycobacterium tuberculosis H37Rv assessed as isoniazid MIC at 0.23 ug/ml after 7 days by two-dimensional broth microdilution checkerboard assay; conditions: 168 h; method in brief: as §2
[18] = tested on: Mycobacterium tuberculosis; experiment: Inhibition of multidrug resistance efflux pump in Mycobacterium tuberculosis H37Rv assessed as amikacin MIC at 0.12 ug/ml after 7 days by two-dimensional broth microdilution checkerboard assay; conditions: 168 h; method in brief: as §2
[19] = tested on: Mycobacterium tuberculosis; experiment: Inhibition of multidrug resistance efflux pump in Mycobacterium tuberculosis H37Rv assessed as ethidium bromide MIC at 0.23 ug/ml after 7 days by two-dimensional broth microdilution checkerboard assay; conditions: 168 h; method in brief: as §2
[20] = tested on: Mycobacterium tuberculosis; experiment: Inhibition of multidrug resistance efflux pump in Mycobacterium tuberculosis H37Rv assessed as isoniazid MIC at 0.94 ug/ml after 7 days by two-dimensional broth microdilution checkerboard assay; conditions: 168 h; method in brief: as §2
[21] = tested on: Mycobacterium tuberculosis; experiment: Inhibition of multidrug resistance efflux pump in Mycobacterium tuberculosis H37Rv assessed as reduction in isoniazid MIC at 7.5 ug/ml after 7 days by two-dimensional broth microdilution checkerboard assay; method in brief: as §1
[22] = tested on: Mycobacterium tuberculosis; experiment: Inhibition of multidrug resistance efflux pump in Mycobacterium tuberculosis H37Rv assessed as reduction in rifampin MIC at 16 ug/ml after 7 days by two-dimensional broth microdilution checkerboard assay; method in brief: as §1
[23] = tested on: Mycobacterium tuberculosis; experiment: Inhibition of multidrug resistance efflux pump in Mycobacterium tuberculosis H37Rv assessed as reduction in rifampin MIC at 128 ug/ml after 7 days by two-dimensional broth microdilution checkerboard assay
[24] = tested on: Mycobacterium tuberculosis; experiment: Inhibition of multidrug resistance efflux pump in Mycobacterium tuberculosis H37Rv assessed as reduction in rifampin MIC at 8 ug/ml after 7 days by two-dimensional broth microdilution checkerboard assay; method in brief: as §1
[25] = tested on: Mycobacterium tuberculosis; experiment: Inhibition of multidrug resistance efflux pump in Mycobacterium tuberculosis H37Rv assessed as reduction in amikacin MIC at 64 ug/ml after 7 days by two-dimensional broth microdilution checkerboard assay; method in brief: as §1
[26] = tested on: Mycobacterium tuberculosis; experiment: Inhibition of multidrug resistance efflux pump in Mycobacterium tuberculosis H37Rv assessed as isoniazid MIC at 1 ug/ml after 7 days by two-dimensional broth microdilution checkerboard assay; conditions: 168 h; method in brief: as §1
[27] = tested on: Mycobacterium tuberculosis; experiment: Inhibition of multidrug resistance efflux pump in Mycobacterium tuberculosis H37Rv assessed as reduction in ethidium bromide MIC at 32 ug/ml after 7 days by two-dimensional broth microdilution checkerboard assay; method in brief: as §1
[28] = tested on: Mycobacterium tuberculosis; experiment: Inhibition of multidrug resistance efflux pump in Mycobacterium tuberculosis H37Rv assessed as amikacin MIC at 2 ug/ml after 7 days by two-dimensional broth microdilution checkerboard assay; conditions: 168 h
[29] = tested on: Mycobacterium tuberculosis; experiment: Inhibition of multidrug resistance efflux pump in Mycobacterium tuberculosis H37Rv assessed as reduction in ofloxacin MIC at 64 ug/ml after 7 days by two-dimensional broth microdilution checkerboard assay; method in brief: as §1
[30] = tested on: Mycobacterium tuberculosis; experiment: Inhibition of multidrug resistance efflux pump in Mycobacterium tuberculosis H37Rv assessed as reduction in ethidium bromide MIC at 64 ug/ml after 7 days by two-dimensional broth microdilution checkerboard assay
[31] = tested on: Mycobacterium tuberculosis; experiment: Inhibition of multidrug resistance efflux pump in Mycobacterium tuberculosis H37Rv assessed as reduction in isoniazid MIC at 128 ug/ml after 7 days by two-dimensional broth microdilution checkerboard assay

| Structure (SMILES) | fold change (FC) [1] | MIC [2] | MIC [3] | MIC [4] | MIC [5] | fold change (FC) [6] | MIC [7] | MIC [8] | MIC [9] | fold change (FC) [10] | MIC [11] | fold change (FC) [12] | fold change (FC) [22] | fold change (FC) [23] | fold change (FC) [24] | fold change (FC) [25] | fold change (FC) [29] | fold change (FC) [30] | further results |
| --- | --- | --- | --- | --- | --- | --- | --- | --- | --- | --- | --- | --- | --- | --- | --- | --- | --- | --- | --- |
| CN1CCCCC1CCn1cnc2ccccc21 (racemic) | >128 | 1 µg/mL | 12.5 µg/mL | 1 µg/mL | 0.5 µg/mL | >64 | 1 µg/mL | 1 µg/mL | 0.5 µg/mL | >128 | 1 µg/mL | >128 | – | – | – | – | – | – | – |
| CSc1ccc2c(c1)N(CCC1CCCCN1C)c1ccccc1S2 (centres undefined) [THIORIDAZINE] | – | – | – | – | – | – | – | – | – | – | – | – | – | – | – | – | – | – | MIC [13]: 0.1 µg/mL; MIC [14]: 1 µg/mL; MIC [15]: 1 µg/mL; MIC [16]: 0.1 µg/mL; MIC [17]: 0.1 µg/mL; MIC [18]: 1 µg/mL; MIC [19]: 6.25 µg/mL; MIC [20]: 0.1 µg/mL; fold change (FC) [21]: >128 |
| COc1ccc(N(CCC2CCCCN2C)C(C)C)cc1OC (racemic) | – | 2 µg/mL | 12.5 µg/mL | 2 µg/mL | 0.25 µg/mL | – | 2 µg/mL | 2 µg/mL | 0.25 µg/mL | – | 2 µg/mL | – | 4 | 4 | 4 | – | – | – | – |
| CN1CCCCC1CCn1c2ccccc2c2ccccc21 (racemic) | – | 1 µg/mL | 12.5 µg/mL | – | 0.0625 µg/mL | – | < 0.0156 µg/mL | 1 µg/mL | < 0.0156 µg/mL | – | 1 µg/mL | – | – | – | – | >128 | >128 | >64 | MIC [26]: 0.1 µg/mL; fold change (FC) [27]: 4; MIC [28]: 1 µg/mL |
| CN1CCCCC1CCn1ccc2ccc(Br)cc21 (racemic) | >128 | 1 µg/mL | 12.5 µg/mL | < 0.0156 µg/mL | 0.0312 µg/mL | >164 | > 0.0156 µg/mL | 1 µg/mL | < 0.0156 µg/mL | >128 | 1 µg/mL | >128 | 16 | >164 | 4 | >128 | >128 | 8 | fold change (FC) [31]: >164 |
